Screening data from PubChem.
A selection: hits, their analogues and other compounds. The true share with any hit is near 2.2%.
GalR3 antag: GalR3 antagonists in HEK293 cells, primary screen, cell-based, fluorescence readout | Galanin receptor type 3 (Homo sapiens), O60755 | HEK293 GalR3-CNG cAMP membrane potential fluorescence; galR3 body fused to GalR1 C-terminus | inhibition, % at 3 µM | hit rate 0.44% among 360,000;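 active = inhibition above the screen-wide average plus 3 SD, cut at about 13% in these data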;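 also: forskolin and galanin both at EC90 stimulate the cells; cAMP rise reported by CNG channel membrane potential dye signal; 0% = forskolin plus galanin with DMSO and 100% = forskolin alone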
NR2E3 ag-1: NR2E3 agonists in two-hybrid cells, primary screen, cell-based, luminescence, CHO-S, Gal4-NCOR/VP16-NR2E3; luciferase; AID 602229, 2012; hit rate 0.35% among 360,000; Photoreceptor-specific nuclear receptor (Homo sapiens), Q9Y5X4; inhibition of corepressor binding, % at 3.98 µM;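 active = inhibition above the mean of all tested compounds plus 3 SD, cut at about 70% in these data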;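 also: 0% = DMSO with NR2E3 transfected cells and 100% = cells lacking NR2E3 construct; higher means lower luciferase signal from less NR2E3 corepressor binding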
Target sequence (Q9Y5X4 whole entry, looked up, the tested form may be a part): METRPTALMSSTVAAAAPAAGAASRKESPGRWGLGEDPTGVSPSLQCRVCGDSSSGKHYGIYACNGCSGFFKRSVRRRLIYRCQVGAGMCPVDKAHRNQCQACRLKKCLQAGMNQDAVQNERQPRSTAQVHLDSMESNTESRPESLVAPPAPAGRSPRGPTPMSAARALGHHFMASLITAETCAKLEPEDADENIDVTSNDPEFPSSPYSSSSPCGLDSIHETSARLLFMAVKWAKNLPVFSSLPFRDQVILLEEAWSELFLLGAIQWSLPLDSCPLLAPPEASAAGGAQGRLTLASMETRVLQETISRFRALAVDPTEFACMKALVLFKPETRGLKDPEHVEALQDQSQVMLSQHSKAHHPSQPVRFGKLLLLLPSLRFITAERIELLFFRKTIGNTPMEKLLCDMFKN
NR2E3 ag-2: inhibitors of NR2E3-RetCOR corepressor binding, primary screen, NR2E3 agonist project, biochemical, TR-FRET, GST-NR2E3, biotin-RetCOR; hit rate 0.12% among 320,000; inhibition of corepressor binding, % at 4.78 µM; 1536-well; Photoreceptor-specific nuclear receptor (Homo sapiens), Q9Y5X4;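 active = percent inhibition above the cutoff of mean plus 3 SD of all tested compounds, set per screening campaign, cut at about 20% in these data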;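 also: 0% = DMSO wells and 100% = biotin wells as full block of FRET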
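Material: NR2E3–RetCOR corepressor complex | Quantity: 1.35 nM GST-tagged NR2E3 final | Schedule: 5 h at 4 °C | Replication: Singlicate compound wells | Reagent: RetCOR corepressor, biotinylated, 7 nM | Controls: Biotin wells as high control, 0.6% DMSO wells as low control | Signal: TR-FRET, Eu(K)-anti-GST donor, streptavidin-D2 acceptor, ex 340, em 617/671 nm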
NR2F2 inh: NR2F2 transcriptional activity inhibitors, primary screen, cell-based, luciferase reporter, HEK293T, luminescence. inhibition, % at 8.6 µM. hit rate 0.7% among 370,000. COUP transcription factor 2 (Homo sapiens), P24468. AID 686940, 2013. HEK293T NGFI-A luciferase reporter;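 active = inhibition above a per-plate cutoff, mean inhibition of test wells between control levels plus 3 SD, cut at about 38% in these data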;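 also: cells cotransfected with COUP-TFII expression vector driving the NGFI-A reporter; 0% = median of COUP-TF2 test wells and 100% = reporter-only cells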
SMARCA2 activ: SMARCA2 (BRM) function activators, primary screen, cell-based, luminescence, high throughput; MG213 cells, MMTV-luciferase reporter, dexamethasone, overnight; activation, % at 9.1 µM; hit rate 1% among 370,000; in the data active = activation above about 7.8%;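 also: 0% = vehicle wells and 100% = reference activator wells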
GalR3 conf: GalR3 antagonist hit confirmation, cell-based, fluorescence, triplicate | shares compounds with GalR3 antag | HEK293 GalR3 CNG cAMP biosensor, membrane potential fluorescence; galR3 fused to GalR1 carboxy tail; challenged with forskolin and galanin at EC90 | inhibition, % at 3 µM | hit rate 59% among 1,600;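 active = inhibition above the primary screen's cutoff, the mean inhibition of all screened compounds plus 3 SD, cut at about 13% in these data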;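 also: 0% = forskolin plus galanin and 100% = forskolin alone with DMSO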
CNG parental: nonspecific cAMP agonists in parental HEK-CNG cells, counter-screen for GalR3 antagonist project, cell-based, fluorescence, high throughput; shares compounds with GalR3 antag; HEK293-CNG parental cells, cAMP membrane potential fluorescence; normalised: DMSO wells 0%, forskolin wells 100%; activation, % at 3 µM; hit rate 10% among 1,600; AID 652268, 2013; in the data active = activation above about 1.3%
The depositor's hits bear a star; · = not tested or not shown.

SMILES	GalR3 antag	NR2E3 ag-1	NR2E3 ag-2	NR2F2 inh	SMARCA2 activ	GalR3 conf	CNG parental
CCOc1ccc(S(=O)(=O)Nc2nc3ccccc3nc2Cl)cc1	-8	5	3	17	-1	·	·
O=C(O)c1sccc1SCc1ccc(Cl)c(Cl)c1	-3	-17	1	10	1	·	·
O=C(N[C@@H](Cc1ccccc1)C(=O)N1CCC2CCN(S(=O)(=O)c3ccccc3)CC21)[C@@H]1CCCN1 (some centres undefined)	·	·	·	-13	-3	·	·
CC1CC(=O)NN=C1c1ccc(N)c([N+](=O)[O-])c1 (centres undefined)	64*	-11	-1	-6	4	73*	0
O=C(Nc1c(-c2ccc(C(F)(F)F)cc2)nc2ncccn12)C1CC1	·	·	·	5	-4	·	·
CCN(CC(O)c1cccc(O)c1)C(=O)C12CC3CC(CC(C3)C1)C2 (centres undefined)	17*	-11	-3	-32	-2	57*	2.0*
COCCN(C(=O)c1cc(-c2ccncc2)nc2ccccc12)c1c(N)n(CC(C)C)c(=O)[nH]c1=O	2	-9	1	-2	2	·	·
Cc1ccc(C)c(N(C)C(=O)c2cc3c(=O)[nH]c4ccc(C)cc4c3s2)c1	16*	-23	3	17	-1	19*	3.2*
O=C(NCc1ccc(Cl)cc1)C(=O)c1cn(CC(=O)N2CCOCC2)c2ccccc12	19*	-3	-1	-10	0	4	0
COc1ccccc1CN(C)C(=O)C1CCCN(c2nc3ccccc3o2)C1 (centres undefined)	·	·	·	11	1	·	·
CC(C)(C)c1ccc(S(=O)(=O)N2CCCC2C(=O)N2CCN(c3ccccc3)CC2)cc1 (centres undefined)	·	·	·	15	-8	·	·
O=C(Cc1ccc(Nc2nc3ccc(Br)cc3[nH]2)cc1)NCCc1cccs1	15*	10	-1	25	-1	27*	-1
CN1CCN(S(=O)(=O)c2ccc3c(c2)OCCO3)CC1	-4	6	2	2	-1	·	·
Cc1ccccc1-c1cc(C(=O)O)nn1CC1CC(c2cccc([N+](=O)[O-])c2)=NO1 (centres undefined)	18*	4	-2	6	1	3	0
CC(=O)c1cc(-c2ccccc2S(=O)(=O)NC(C)(C)C)c(=O)n2c1CCC2	·	·	·	8	0	·	·
O=C(N[C@H](Cc1ccccc1)C(=O)NCC1CCCO1)[C@H]1O[C@@H](n2ccc(=O)[nH]c2=O)[C@H](O)[C@@H]1O (some centres undefined)	-4	·	·	-2	3	·	·
CCCN(CCC)C(=O)c1cc2c(=O)[nH]c3ccc(C)cc3c2s1	-1	-36	3	5	-5	·	·
Cc1ccccc1CN1CCCCC(NC(=O)c2ccccc2C(F)(F)F)C1=O (centres undefined)	·	·	·	10	-2	·	·
O=C(C=Cc1cccc(O)c1)c1ccccc1O	-2	-15	·	-9	-2	·	·
Cc1ccc(S(=O)(=O)NCc2cccnc2)s1	13*	-11	1	29	-1	3	0
O=C(CNCc1ccc(F)cc1)Nc1ccccc1[N+](=O)[O-]	24*	-7	0	2	-3	10	0
CC(C)C[C@@H]1NC(=O)[C@H]2C[C@]3(c4ccccc4)c4ccccc4N[C@H]3N2C1=O	·	·	·	-4	-3	·	·
CC(SC(=S)N(C)Cc1cccs1)C(=O)O (centres undefined)	-7	-36	1	10	-2	·	·
CC(=O)/C=C/n1c(=S)oc2ccccc21	15*	·	2	3	-11	2	1.6*
O=C(c1cc2cc(Cl)ccc2oc1=O)N1CCOCC1	0	16	4	7	-1	·	·
SMILES	GalR3 antag	NR2E3 ag-1	NR2E3 ag-2	NR2F2 inh	SMARCA2 activ	GalR3 conf	CNG parental
Nc1cc(=O)[nH]c(=O)n1-c1cccc(F)c1	27*	-19	-2	11	-1	6	0
COc1cc(C(=O)Nc2cccc(S(=O)(=O)N3CCCC3)c2)cc(OC)c1C	14*	-2	-1	-10	0	12	1
COc1ccccc1NC(=O)CSc1nc(N)c(-c2ccccc2)c(=O)[nH]1	46*	-14	3	-24	0	38*	1
CCCCN(Cc1cccs1)S(=O)(=O)c1ccc(-c2ccc(=O)[nH]n2)s1	22*	0	1	2	0	24*	0
CCN1CCN(Cc2ccc(NC(=O)c3cc(NC(=O)c4ccno4)cc(OC)c3)cc2C(F)(F)F)CC1	-7	-8	0	22	4	·	·
Cc1nn(C)c(Nc2ccc(Br)cc2)c1Br	49*	40	4	36	-6	86*	-1
CN(CC(=O)N1CCN(c2ccccc2F)CC1)S(=O)(=O)c1cnc[nH]1	-5	-4	-4	-1	-4	·	·
CCN(CC)S(=O)(=O)c1ccc(N2CCOCC2)c(NC(=O)COc2ccccc2)c1	·	-5	1	8	-1	13*	0
CC(=O)O[C@@H]1C=C[C@@H](C#Cc2ccc(C(C)(C)C)cc2)O[C@@H]1COC(=O)NCc1ccccc1	-3	·	·	24	-2	·	·
Cc1ccc(C(=O)N2CCC(Oc3cccnc3)CC2)c(C)c1	·	·	·	-1	2	·	·
CN(C)c1ccc(/C=N/NC(=O)CN(c2ccccc2Cl)S(C)(=O)=O)cc1Br	14*	16	-1	22	1	18*	1
COC(=O)[C@@]12CCCCC=C1N(CCc1ccc(Cl)cc1)C(=O)[C@H]2CC(=O)NCC1CCCCC1	·	·	·	11	-2	·	·
CC1CN(c2ccc(C(=O)c3ccccc3C(=O)O)cc2[N+](=O)[O-])CC(C)O1 (centres undefined)	18*	10	-2	18	-5	-1	0
O=S(=O)(c1cccc2cccnc12)N1CCC(c2cn3ccccc3n2)CC1	·	·	·	13	-3	·	·
COC(=O)[C@]12C[C@H](CC(=O)N3CCOCC3)C(=O)N(CCc3ccc(OC)c(OC)c3)C1=C[C@H](C(C)C)O[C@@H]2C1CC1	·	·	·	16	-1	·	·
COc1cc(OC)c(OC)cc1/C=C1\SC(N2CCCCC2)=NC1=O	-6	-10	-1	-11	0	·	·
Cc1cc(/C=C(\C#N)C(=O)NCc2ccco2)c(C)n1-c1ccc(C(=O)O)cc1	·	-16	2	11	3	8	0
O=C(CN1C(=O)CCSc2ccccc21)Nc1ccc(F)cc1F	·	·	·	-1	-5	·	·
CCOC(=O)Cn1nnnc1C(C(C)C)N(Cc1cccs1)Cc1cc2cc(C)ccc2[nH]c1=O (centres undefined)	37*	-1	1	3	-1	28*	1
